Laboratory results: ChEMBL document CHEMBL4616673 (J Med Chem, 2020)

What was measured:
[1] = target: Dihydroorotate dehydrogenase (quinone), mitochondrial (Homo sapiens, UniProt Q02127); experiment: Inhibition of human DHODH using dihydroorotate as substrate and CoQ10 as co-substrate preincubated for 30 mins followed by substrate addition by DCIP coupled microplate reader assay
HeLa = experiment: Antiproliferative activity against human HeLa cells assessed as reduction in cell viability measured after 48 hrs by MTT assay; assay type: functional, cell-based; conditions: Homo sapiens, HeLa, 48 h
K562 = experiment: Antiproliferative activity against human K562 cells assessed as reduction in cell viability measured after 48 hrs by MTT assay; assay type: functional, cell-based; conditions: Homo sapiens, K562, 48 h
Raji [2] = experiment: Induction of ROS generation in human Raji cells assessed as increase in ROS level measured after 24 hrs by DHE dye based fluorescence microplate reader assay; assay type: functional, cell-based
Outline: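 Raji cells treated 24 h, harvested, stained with 10 μM DHE in pre-warmed PBS for 15 min in the dark. Fluorescence read on a plate reader at ex 510/em 600 nm. Mean ± SD.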

Raji [3] = experiment: Cell cycle arrest in human Raji cells assessed as accumulation at S phase at 0.125 uM measured after 24 hrs by propidium iodide/RNase staining based flow cytometry (reference value: 52%); assay type: functional
Raji [4] = experiment: Induction of apoptosis in human Raji cells assessed as early apoptotic cells at 0.031 uM measured after 48 hrs by Annexin V-FITC staining based flow cytometry (reference value: 1 %); assay type: functional
Raji [5] = experiment: Induction of apoptosis in human Raji cells assessed as early apoptotic cells at 0.063 uM measured after 48 hrs by Annexin V-FITC staining based flow cytometry (reference value: 1 %); assay type: functional
Raji [6] = experiment: Induction of apoptosis in human Raji cells assessed as necrotic cells at 0.125 uM measured after 48 hrs by Annexin V-FITC staining based flow cytometry (reference value: 0.21 %); assay type: functional
[7] = Stability of the compound in pH 1 to 7.4 buffer assessed as decrease in compound concentration at 0.01 mg/ml measured up to 24 hrs by LC-MS analysis; assay type: physicochemical; conditions: read-out: Drug degradation
Outline: (§1)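 Compound at 0.01 mg/mL final in buffer containing 10% acetonitrile at pH 1.0, 4.5, 6.6, 7.4 or 9.0. Held at 37 °C, sampled at 0, 2, 4, 6, 8, 10, 12 and 24 h. Remaining compound by LC-MS.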

[8] = Stability of the compound in pH 9 buffer assessed as decrease in compound concentration at 0.01 mg/ml measured up to 24 hrs by LC-MS analysis; assay type: physicochemical; conditions: read-out: Drug degradation; outline: as §1
[9] = Half life in Sprague-Dawley rat at 25 mg/kg, po administered via gavage by LC-MS analysis; assay type: ADME, organism-based; conditions: in vivo
Outline: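 Male Sprague-Dawley rats, fasted overnight, with jugular vein catheters for serial blood sampling. Single dose given by oral gavage (25 mg/kg) or tail-vein injection (5 mg/kg). Blood drawn at set times and centrifuged at once for plasma. Plasma drug levels measured by LC-MS. Parameters reported as means, n = 6.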

Raji [10] = experiment: Antitumor activity against human Raji cells xenografted in NOD-SCID nude mouse assessed as tumor growth inhibition at 40 mg/kg/day, po administered 6 days a week for 3 weeks relative to control; assay type: functional; conditions: read-out: TGI
Raji [11] = experiment: Antitumor activity against human Raji cells xenografted in NOD-SCID nude mouse assessed as tumor growth inhibition at 80 mg/kg/day, po administered 6 days a week for 3 weeks relative to control; assay type: functional; conditions: read-out: TGI
[12] = Toxicity in NOD-SCID nude mouse xenografted with human Raji cells assessed as dermatitis at 30 mg/kg/day, po administered 6 days a week for 3 weeks; assay type: organism-based; conditions: in vivo
Outline: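 Mice, 6-7 weeks old, injected s.c. with 1×10^7 Raji cells in serum-free medium plus basement membrane matrix. At 100–200 mm3 tumours, randomised (n=6). Oral dosing 6 days/week for 3 weeks: 30 mg/kg/d free compound suspended in 5% NMP/95% PEG400, or 40 or 80 mg/kg/d nanocrystal. Body weight and tumour volume measured every 3 days.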

[13] = Acute toxicity in BALB/c mouse assessed as effect on blood ALB level at 400 mg/kg, po measured on day 14; assay type: organism-based; conditions: in vivo
Outline: (§2)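 BALB/c mice, female and male, 6-8 weeks old, given oral doses within 24 h, up to 400 mg/kg (free compound) or 800 mg/kg (nanocrystal formulation). Watched for body weight loss, diarrhea, anorexia, skin ulcer and toxic death. Serum biochemistry panel was run at the end of treatment.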

[14] = Acute toxicity in BALB/c mouse assessed as effect on blood BUN level at 400 mg/kg, po measured on day 14; assay type: organism-based; conditions: in vivo; outline: as §2
[15] = Acute toxicity in BALB/c mouse assessed as effect on blood CREA level at 400 mg/kg, po measured on day 14; assay type: organism-based; conditions: in vivo; outline: as §2
[16] = Acute toxicity in BALB/c mouse assessed as effect on blood LDH level at 400 mg/kg, po measured on day 14; assay type: organism-based; conditions: in vivo; outline: as §2
[17] = Acute toxicity in BALB/c mouse assessed as effect on blood ALB level at 800 mg/kg, po measured on day 14; assay type: organism-based; conditions: in vivo; outline: as §2
[18] = Acute toxicity in BALB/c mouse assessed as effect on blood BUN level at 800 mg/kg, po measured on day 14; assay type: organism-based; conditions: in vivo; outline: as §2
[19] = Acute toxicity in BALB/c mouse assessed as effect on blood TG level at 800 mg/kg, po measured on day 14; assay type: organism-based; conditions: in vivo; outline: as §2
[20] = Acute toxicity in BALB/c mouse assessed as effect on blood LDH level at 800 mg/kg, po measured on day 14; assay type: organism-based; conditions: in vivo; outline: as §2
[21] = Acute toxicity in BALB/c mouse assessed as effect on blood LDLC level at 800 mg/kg, po measured on day 14; assay type: organism-based; conditions: in vivo; outline: as §2
[22] = Acute toxicity in BALB/c mouse assessed as effect on heart at 400 mg/kg, po measured on day 14 by H and E staining based light microscopic analysis; assay type: organism-based; conditions: in vivo
Outline: (§3)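 Female and male BALB/c mice, 6-8 weeks old, dosed orally within 24 h at up to 400 mg/kg (free compound) or 800 mg/kg (nanocrystal). At the end of treatment, heart, liver, spleen, lung and kidney were sectioned, stained with H&E and imaged by light microscopy.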

[23] = Acute toxicity in BALB/c mouse assessed as effect on liver at 400 mg/kg, po measured on day 14 by H and E staining based light microscopic analysis; assay type: organism-based; conditions: in vivo; outline: as §3
[24] = Acute toxicity in BALB/c mouse assessed as effect on spleen at 400 mg/kg, po measured on day 14 by H and E staining based light microscopic analysis; assay type: organism-based; conditions: in vivo; outline: as §3
[25] = Acute toxicity in BALB/c mouse assessed as effect on kidney at 800 mg/kg, po measured on day 14 by H and E staining based light microscopic analysis; assay type: organism-based; conditions: in vivo; outline: as §3

Sequence of Dihydroorotate dehydrogenase (quinone), mitochondrial (Q02127 whole entry): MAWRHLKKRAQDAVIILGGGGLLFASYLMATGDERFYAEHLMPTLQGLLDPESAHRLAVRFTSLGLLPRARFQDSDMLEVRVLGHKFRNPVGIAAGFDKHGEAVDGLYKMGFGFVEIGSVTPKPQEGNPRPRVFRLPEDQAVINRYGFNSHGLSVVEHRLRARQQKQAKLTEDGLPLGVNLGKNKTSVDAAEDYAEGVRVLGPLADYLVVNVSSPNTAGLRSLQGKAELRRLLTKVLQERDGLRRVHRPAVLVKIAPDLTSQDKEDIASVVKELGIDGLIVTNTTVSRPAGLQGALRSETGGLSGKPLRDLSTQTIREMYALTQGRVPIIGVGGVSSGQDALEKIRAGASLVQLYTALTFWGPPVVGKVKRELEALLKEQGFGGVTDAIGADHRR

O=C1c2ccccc2C(=O)c2c1nnn2-c1cc(F)c(-c2ccccc2F)c(F)c1
IC50 [1]: 4.5 nM | IC50 (HeLa): > 10000 nM | IC50 (K562): 110 nM | Activity (Raji [2]): Dose-dependent effect | Activity (Raji [3]): 86.31% | Activity (Raji [4]): 3.09% | Activity (Raji [5]): 3.08% | Activity (Raji [6]): 0.39% | degraded at 24 h, 0.01 mg/ml [7]: 1.6 to 9% | degraded at 24 h, 0.01 mg/ml [8]: 15% | half-life ([9]; Sprague-Dawley): 8.83 h | t1/2 [9]: 12.47 h | inhibition in vivo at 40 mg/kg/day (Raji [10]): 52% | inhibition in vivo at 80 mg/kg/day (Raji [11]): 68% | Activity [12]: Non-Toxic | Activity [13]: Non-Toxic | Activity [14]: Non-Toxic | Activity [15]: Non-Toxic | Activity [16]: Non-Toxic | Activity [17]: Non-Toxic | Activity [18]: Non-Toxic | Activity [19]: Non-Toxic | Activity [20]: Non-Toxic | Activity [21]: Non-Toxic | Activity [22]: Non-Toxic | Activity [23]: Non-Toxic | Activity [24]: Non-Toxic | Activity [25]: Non-Toxic
